Experimental findings from ChEMBL document CHEMBL2062506, “Synthesis, characterization and structure optimization of a series of thiazolidinone derivatives as Entamoeba histolytica inhibitors” (Eur J Med Chem, 2012) are described below.

Where only a bound is given, the exact number is not on record here.

By IC50 is commonly meant the point on the concentration scale where inhibition reaches its midpoint. Lower therefore signals inhibition by little substance. The term logP denotes a log measure of how a compound divides between an organic and an aqueous phase. Low values mean lower lipophilicity, high ones higher lipophilicity.

For one data set, the system named is Entamoeba histolytica. Briefly: Antiamoebic activity against Entamoeba histolytica HM-1:IMSS after 72 hrs by microdilution method. (In general: Dilution methods test growth across graded concentrations, often in twofold steps.)
Data set [1] is described as follows: Octanol-water partition coefficient, log P of the compound. It counts as physicochemical.
Another data set has as its system HepG2. Briefly: Cytotoxicity against human HepG2 cells after 48 hrs by MTT assay. Type of data set: cell-based. The note with it: for IC50: Homo sapiens, HepG2, 48 h; for inhibition (INH): human, hepg2, 48 h. Summed up:
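HepG2 cells grown in DMEM with 10% heat-inactivated FBS and antibiotics at 37 °C, 5% CO2. Cells seeded at 1.2 × 10^4/well and grown 48 h, then exposed 48 h to 3.13–100 µM compound (DMSO stock diluted in medium). MTT (5 mg/mL) added for 4 h, formazan dissolved in DMSO, A570 read against 655 nm reference. Viability expressed relative to untreated cells; triplicate, repeated thrice.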
(Tetrazolium assays rely on reduction of a dye to a coloured formazan, in cell work by metabolically active cells.)

In the data set on Entamoeba histolytica, `CC(C)CN1C(=O)/C(=C/c2ccc(O)cc2)S/C1=N\c1ccccc1` yielded an IC50 of 2450 nM. Further, the logP in data set [1] turned out to be 5.08.
The molecule `COc1ccc(/C=C2\S/C(=N\c3ccccc3)N(CC(C)C)C2=O)cc1OC` registered an IC50 in the data set with Entamoeba histolytica of 440 nM. Further, the logP in data set [1] was 5.06. Also, in the data set with HepG2, the concentration for half-maximal inhibition (IC50) was above 100 µM and the “inhibition (INH)” value is recorded as “Dose-dependent effect”.
On to `COc1ccc(/C=C2\S/C(=N\c3ccccc3)N(CC(C)C)C2=O)cc1`, for which the IC50 in the data set with Entamoeba histolytica was 2720 nM. This molecule showed a logP in data set [1] of 5.22.
`Cc1ccc(/C=C2\S/C(=N\c3ccccc3)N(CC(C)C)C2=O)cc1` yielded an IC50 with Entamoeba histolytica of 3210 nM. For the same molecule, the logP in data set [1] was determined as 5.89.
The molecule `CC(C)CN1C(=O)/C(=C/c2ccccc2O)S/C1=N\c1ccccc1` came in with an IC50 in the data set with Entamoeba histolytica of 2040 nM. In data set [1], this molecule had a logP of 5.08.
Take `CC(C)CN1C(=O)/C(=C/c2ccc3c(c2)OCO3)S/C1=N\c1ccccc1`: in the data set on Entamoeba histolytica, inhibition was half-maximal at 16700 nM (IC50). In data set [1], this molecule displayed a logP of 5.
Regarding `CC(C)CN1C(=O)/C(=C/c2ccccn2)S/C1=N\c1ccccc1`, in the data set with Entamoeba histolytica, inhibition was half-maximal at 600 nM (IC50). Besides, the logP in data set [1] was 4.4. In addition, in the data set on HepG2, the IC50 is above 100 µM and the “inhibition (INH)” value is reported as “Dose-dependent effect”.
Taken in the same sequence, the figures for `Cc1ccsc1/C=C1\S/C(=N\c2ccccc2)N(CC(C)C)C1=O` were 110 nM, 5.81, 89.2 µM and “Dose-dependent effect”.
Taken in the same sequence, the figures for `COc1cc(/C=C2\S/C(=N\c3ccccc3)N(CC(C)C)C2=O)ccc1O` were 640 nM, 4.92, 89.5 µM and “Dose-dependent effect”.
As for `CC(C)CN1C(=O)/C(=C/c2cccc(Cl)c2)S/C1=N\c1ccccc1`, in the data set on Entamoeba histolytica, the midpoint of inhibition, the IC50, lay at 660 nM. The logP in data set [1] was 5.98. For the same molecule, in the data set on HepG2, the IC50 is 88.1 µM and the “inhibition (INH)” value is given as “Dose-dependent effect”.
Turning to `COc1ccc(OC)c(/C=C2\S/C(=N\c3ccccc3)N(CC(C)C)C2=O)c1`, half-maximal inhibition with Entamoeba histolytica (IC50) required 1950 nM. Besides, in data set [1], the logP was 5.06.
The molecule `CCc1ccc(/C=C2\S/C(=N\c3ccccc3)N(CC(C)C)C2=O)cc1` gave an IC50 with Entamoeba histolytica of 960 nM. Also, the logP in data set [1] stood at 6.34. Moreover, in the data set with HepG2, the IC50 was determined as 84.7 µM and the “inhibition (INH)” value was “Dose-dependent effect”.
As for `CC(C)CN1C(=O)/C(=C/c2ccc(Cl)cc2)S/C1=N\c1ccccc1`, in the data set with Entamoeba histolytica, the IC50 is 1920 nM. Moreover, the logP in data set [1] was found to be 5.98.
Taken in the same sequence, the figures for `CC(C)CN1C(=O)/C(=C/c2ccccc2C(F)(F)F)S/C1=N\c1ccccc1` were 3710 nM and 6.26.
The molecule `CC(C)CN1C(=O)/C(=C/c2ccc(N(C)C)cc2)S/C1=N\c1ccccc1` came in with an IC50 with Entamoeba histolytica of 172 nM. In addition, the logP in data set [1] turned out to be 5.49. In the data set with HepG2, the IC50 was above 100 µM and the “inhibition (INH)” value was “Dose-dependent effect”.
For `CC(C)CN1C(=O)/C(=C/c2ccc([N+](=O)[O-])cc2)S/C1=N\c1ccccc1` the same measures were 138 nM, 5.32, above 100 µM and “Dose-dependent effect”.
In the data set with Entamoeba histolytica, `Cc1ncc([N+](=O)[O-])n1CCO` [METRONIDAZOLE] came in with an IC50 of 1640 nM. Also, in the data set on HepG2, the IC50 was above 100 µM and the “inhibition (INH)” value was “Dose-dependent effect”.
